Laboratory results published in ChEMBL document CHEMBL1795218, “Selective bone targeting 5-fluorouracil prodrugs: synthesis and preliminary biological evaluation” (Bioorg Med Chem, 2011).
The source made the active and inactive calls. The calls are words filed in the database; no cut-off is given here. Residues, ends and D or L forms follow the SMILES beside them. *: point of attachment. Acetyl(5-fluorouracil-1-yl) = O=C(Cn1cc(F)c(=O)[nH]c1=O)*; X1 = O=C(CCC(=O)*)OCn1cc(F)c(=O)[nH]c1=O

Columns and labels:
Hydroxyapatite [1] = assay: Binding affinity to bone mineral hydroxyapatite assessed as binding index after 24 hrs by UV-spectrophotometer analysis relative to 5-fluorouracil; design: concentration or dose not given beside the values
Method in brief: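 Hydroxyapatite (25 mg/ml) added to 5 ml conjugate solutions at 500 µg/ml (C0). Sonicated 5 min, then held in a 37 °C water bath for […] or over 24 h. Unbound conjugate read by UV at 254 nm against an absorbance–concentration calibration line. Tetracycline as positive control. Binding index given as mean ± SD, n = 3.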

Hydroxyapatite [2] = assay: Binding affinity to bone mineral hydroxyapatite assessed as binding index after 0.5 hrs by UV-spectrophotometer analysis relative to 5-fluorouracil; design: concentration or dose not given beside the values
Mus musculus = species: Mus musculus; assay: Cmax in mouse; assay type: ADME, organism-based; conditions: in vivo
[3] = AUC in mouse; assay type: ADME, organism-based; conditions: plasma
Femur [4] = assay: Biodistribution in po dosed mouse femur after 12 hrs; assay type: ADME, organism-based; conditions: in vivo
Method in brief: (§1)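 Mice dosed orally. At 1 h or 12 h, kidney, liver, femur and blood collected. Organs rinsed in cold saline, blotted, extracted with methanol, diluted and centrifuged before analysis. Mean and SD of three independent experiments.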

HeLa [5] = assay: Cytotoxicity against human HeLa cells after 3 days by MTT assay in presence of 50% human plasma; assay type: functional, cell-based
Method in brief: (§2)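 MG-63 or HeLa cells plated at 5×10³ cells/well. Exposed to conjugates at 1–64 µM (5-FU-equivalent), with or without human plasma, for 72 h under 5% CO₂. MTT then added for 2 h and absorbance read at 490 nm. Mean and SD of three independent experiments.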

[6] = Half life in mouse; assay type: ADME, organism-based; conditions: in vivo
Plasma [7] = assay: Prodrug activation in 50% human plasma assessed as 5-fluorouracil release after 5 days by RP-HPLC analysis; assay type: cell-free; conditions: 120 h
Method in brief: (§3)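 Conjugates incubated at 37 °C in PBS pH 7.4 or in 50% (v/v in PBS) human plasma, with a little DMSO added for solubility. Released 5-FU measured by RP-HPLC at 1.0 mL/min, detection at 256 nm, 25 °C.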

MG-63 [8] = assay: Cytotoxicity against human MG63 cells after 3 days by MTT assay in presence of 50% human plasma; assay type: functional, cell-based; method in brief: as §2
[9] = Apparent volume of distribution in mouse; assay type: ADME, organism-based; conditions: in vivo, read-out: Vz
HeLa [10] = assay: Cytotoxicity against human HeLa cells after 3 days by MTT assay; assay type: functional, cell-based; conditions: 72 h; method in brief: as §2
MG-63 [11] = assay: Cytotoxicity against human MG63 cells after 3 days by MTT assay; assay type: functional, cell-based; conditions: MG-63, 72 h; method in brief: as §2
Plasma [12] = assay: Prodrug activation in 50% human plasma assessed as 5-fluorouracil release after 60 hrs by RP-HPLC analysis; assay type: cell-free; method in brief: as §3
Femur [13] = assay: Biodistribution in po dosed mouse femur after 1 hr; assay type: ADME, organism-based; conditions: in vivo; method in brief: as §1
[14] = Prodrug activation in phosphate buffered saline at pH 7.4 assessed as 5-fluorouracil release after 60 hrs by RP-HPLC analysis; conditions: buffer, pH 7.4, 60 h; method in brief: as §3
[15] = Prodrug activation in phosphate buffered saline at pH 7.4 assessed as 5-fluorouracil release after 5 days by RP-HPLC analysis; conditions: buffer, pH 7.4, 120 h; method in brief: as §3

Compound	Activity (Hydroxyapatite [1]) [%]	Activity (Hydroxyapatite [2]) [%]	Cmax (Mus musculus) [µg/mL]	AUC [3] [ng·h/mL]	Drug uptake (Femur [4])	Activity (HeLa [5])	half-life [6] [h]	Activity (Plasma [7]) [%]	Activity (MG-63 [8])	Vd [9] [L/kg]	IC50 (HeLa [10]) [µM]	IC50 (MG-63 [11]) [µM]	Activity (Plasma [12]) [%]	Drug uptake (Femur [13])	Activity [14] [%]	Activity [15] [%]
CN(C)[C@@H]1C(O)=C(C(N)=O)C(=O)[C@@]2(O)C(O)=C3C(=O)c4c(O)cccc4[C@@](C)(O)[C@H]3C[C@@H]12	56.2	24.1	–	–	–	–	–	–	–	–	–	–	–	–	–	–
O=C(O)C[C@H](NC(=O)[C@H](CC(=O)O)NC(=O)[C@H](CC(=O)O)NC(=O)[C@H](CC(=O)O)NC(=O)CCC(=O)OCn1cc(F)c(=O)[nH]c1=O)C(=O)O (X1-DDDD-OH)	42.5	16.6	–	–	–	–	–	–	–	–	–	–	–	–	–	–
O=C(O)C[C@H](NC(=O)[C@H](CC(=O)O)NC(=O)[C@H](CC(=O)O)NC(=O)[C@H](CC(=O)O)NC(=O)[C@H](CC(=O)O)NC(=O)CCC(=O)OCn1cc(F)c(=O)[nH]c1=O)C(=O)O (X1-DDDDD-OH)	25.5	13.4	–	–	–	–	–	–	–	–	–	–	–	–	–	–
O=C(O)C[C@H](NC(=O)[C@H](CC(=O)O)NC(=O)[C@H](CC(=O)O)NC(=O)[C@H](CC(=O)O)NC(=O)[C@H](CC(=O)O)NC(=O)[C@H](CC(=O)O)NC(=O)CCC(=O)OCn1cc(F)c(=O)[nH]c1=O)C(=O)O (X1-DDDDDD-OH)	69.7	37.8	51100	90100	Active	Active	6.75	80	Active	32.2	> 64	> 64	60.3	Active	–	–
O=C(O)C[C@H](NC(=O)[C@H](CC(=O)O)NC(=O)[C@H](CC(=O)O)NC(=O)[C@H](CC(=O)O)NC(=O)Cn1cc(F)c(=O)[nH]c1=O)C(=O)O ({Acetyl(5-fluorouracil-1-yl)}-DDDD-OH)	40.2	14.3	–	–	–	–	–	–	–	–	–	–	–	–	–	–
O=C(O)C[C@H](NC(=O)[C@H](CC(=O)O)NC(=O)[C@H](CC(=O)O)NC(=O)[C@H](CC(=O)O)NC(=O)[C@H](CC(=O)O)NC(=O)Cn1cc(F)c(=O)[nH]c1=O)C(=O)O ({Acetyl(5-fluorouracil-1-yl)}-DDDDD-OH)	19.8	11.6	–	–	–	–	–	–	–	–	–	–	–	–	–	–
O=C(O)C[C@H](NC(=O)[C@H](CC(=O)O)NC(=O)[C@H](CC(=O)O)NC(=O)[C@H](CC(=O)O)NC(=O)[C@H](CC(=O)O)NC(=O)[C@H](CC(=O)O)NC(=O)Cn1cc(F)c(=O)[nH]c1=O)C(=O)O ({Acetyl(5-fluorouracil-1-yl)}-DDDDDD-OH)	62.7	31.4	42400	76600	Active	Active	4.36	60	Active	24.1	> 64	> 64	47.4	Active	3.2	5
O=c1[nH]cc(F)c(=O)[nH]1 [FLUOROURACIL]	0	0	–	76600	Active	–	4.36	–	–	24.1	4	8	–	Active	–	–
